Measurements from PubChem BioAssay.
The list shows a part of the results. Records with an inconclusive call do not appear. Unmarked numbers belong to inactive results. The source made the active and inactive calls.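 How the source made its calls, unless noted: active means thallium entry rate above the same plate's blocked-transporter control wells by more than 3 SD; inconclusive means the two repeat wells disagree; inactive means the rest.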

Assays:
[1] = target: Solute carrier family 12 member 5 (Homo sapiens) (UniProt Q9H2X9); assay: KCC2 modulators in sodium-free buffer, confirmation, cell-based, HEK293 KCC2, thallium flux, secondary assay (AID 1713;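 active means thallium flux slope above the same plate's solvent-only control mean plus 3 SD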); settings: FluoZin2 fluorescence, at 10 µM, hits give high values
Outline: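 Test system: KCC2-expressing HEK cells. Medium: Sodium-free N-methylglucamine chloride buffer. Schedule: dye loading 48 min. Technique: kinetic thallium-flux fluorescence imaging.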

PubChem AID 1714 = settings: HEK293-KCC2 + bumetanide/ouabain, thallium flux FluoZin2; at 10 µM; hits give high values
Outline: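 Test system – KCC2-expressing HEK cells · Medium – HBSS-HEPES with ouabain and bumetanide · Reagent – thallium stimulus · Dosing – 10 µM single dose · Times – 48 min dye loading · Technique – kinetic FluoZin2 fluorescence, ex 480/em 540 nm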

[2] = target: Solute carrier family 12 member 5 (Homo sapiens) (UniProt Q9H2X9); assay: KCC2 modulators without ouabain present, confirmation, cell-based, HEK293 KCC2, thallium flux, FluoZin2, secondary assay 2 (AID 1715;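 active means thallium flux slope more than 3 SD above or below the plate's solvent-only control mean, mostly below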;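 further: raw slope with 0.1% DMSO as baseline and bumetanide as block control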); settings: HEK293-KCC2, thallium flux FluoZin2 fluorescence; at 10 µM; actives lie on both sides; F/F0 rise rate, 10–20 s post-thallium
[3] = thallium flux modulation in parental HEK cells, confirmation, counter-screen for KCC2 modulator project, cell-based, counterscreen 1 (AID 1716;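 active means thallium flux rate significantly above the same plate's solvent-only control wells, beyond their mean plus 3 SD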); settings: HEK293 parental cells, thallium flux FluoZin2, ouabain; at 10 µM; baseline-ratio fluorescence slope, 10–20 s after thallium
[4] = target: Solute carrier family 12 member 5 (Homo sapiens) (UniProt Q9H2X9); assay: KCC2 inhibitors and activators, ouabain retest, confirmation, HEK-KCC2 cells (AID 1717;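 active means thallium flux slope beyond 3 SD from same-plate DMSO control mean in most replicates, usually higher, sometimes lower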;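 further: slope of initial-normalized fluorescence between seconds 10 and 20 after thallium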); settings: HEK293-KCC2, thallium flux FluoZin2 fluorescence, at 10 µM, bidirectional: low = inhibitor, high = activator
[5] = native HEK Tl+ uptake effects, second counter-screen – HEK cells, counterscreen 2, counter-screen for KCC2 modulator project, confirmation (AID 1718;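 active means thallium flux slope above the same plate's solvent-control mean plus 3 SD in both duplicate wells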;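 further: run without ouabain in cells lacking the KCC2 cotransporter; slope of fluorescence scaled to its starting value between 10 and 20 s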); settings: HEK293 parental, thallium flux FluoZin-2 fluorescence slope; at 10 µM
Outline: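 Read-out: thallium influx rate; assay system: parental HEK cells; replication: slope calculated separately for each replicate well; signal: FluoZin2-AM fluorescence (0.5 µM), ex 480 nm, em 540 nm, kinetic 1 Hz; benchmarks: bumetanide 2 mM; schedule: overnight cell culture at 37 °C, 48 min dye loading, compound before thallium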

Chain of Solute carrier family 12 member 5 (Homo sapiens) (Q9H2X9 whole entry, looked up): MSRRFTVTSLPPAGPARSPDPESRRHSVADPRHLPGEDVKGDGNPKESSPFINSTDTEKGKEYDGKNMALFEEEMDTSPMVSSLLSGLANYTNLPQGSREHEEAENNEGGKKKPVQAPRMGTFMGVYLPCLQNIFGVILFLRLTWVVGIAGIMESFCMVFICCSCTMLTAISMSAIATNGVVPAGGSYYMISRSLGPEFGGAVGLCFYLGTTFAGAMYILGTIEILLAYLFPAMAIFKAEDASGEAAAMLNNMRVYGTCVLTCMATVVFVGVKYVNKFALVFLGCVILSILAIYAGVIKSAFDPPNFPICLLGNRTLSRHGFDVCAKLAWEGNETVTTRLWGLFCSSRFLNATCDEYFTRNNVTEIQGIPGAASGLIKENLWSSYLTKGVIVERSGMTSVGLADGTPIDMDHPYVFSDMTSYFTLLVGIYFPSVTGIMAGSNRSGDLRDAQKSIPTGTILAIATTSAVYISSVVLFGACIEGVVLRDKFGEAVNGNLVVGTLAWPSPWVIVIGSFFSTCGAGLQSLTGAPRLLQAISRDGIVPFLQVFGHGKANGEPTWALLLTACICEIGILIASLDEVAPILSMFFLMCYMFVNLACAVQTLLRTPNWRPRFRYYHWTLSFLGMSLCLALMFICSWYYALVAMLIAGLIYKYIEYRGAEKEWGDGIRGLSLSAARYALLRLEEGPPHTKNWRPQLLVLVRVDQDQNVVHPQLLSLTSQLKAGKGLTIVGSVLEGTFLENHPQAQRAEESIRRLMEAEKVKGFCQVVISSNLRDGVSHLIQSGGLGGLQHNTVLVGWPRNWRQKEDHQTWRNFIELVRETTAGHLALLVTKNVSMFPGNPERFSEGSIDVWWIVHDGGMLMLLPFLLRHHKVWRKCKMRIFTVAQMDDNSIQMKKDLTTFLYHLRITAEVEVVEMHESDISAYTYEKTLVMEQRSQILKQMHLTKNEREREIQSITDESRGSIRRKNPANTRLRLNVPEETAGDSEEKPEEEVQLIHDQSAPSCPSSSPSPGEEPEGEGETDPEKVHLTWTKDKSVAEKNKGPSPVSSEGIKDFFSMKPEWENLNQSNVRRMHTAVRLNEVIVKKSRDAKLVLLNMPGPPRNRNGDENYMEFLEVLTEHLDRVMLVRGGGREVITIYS

| Compound | normalised thallium flux (F/F0 slope) [1] | normalized thallium flux (PubChem AID 1714) | normalized thallium flux [2] | thallium flux rate (normalised fluorescence) [3] | raw Tl+ flux slope (below DMSO = inhibition, above = activation) [4] | thallium flux slope [5] |
| --- | --- | --- | --- | --- | --- | --- |
| COc1ccc(NC(=O)N2CCC(Cc3ccccc3)CC2)cc1 | 0.00655 | 0.00529 | 0.0303 | 0.00728 | 0.0137 (active) | – |
| COc1ccc([N+](=O)[O-])cc1NC(=O)COC(=O)/C=C/c1ccco1 | 0.00867 | 0.00651 | 0.0316 | 0.0079 | 0.0204 | 0.011 |
| C=CCNC(=S)NNC(=O)COc1c(Cl)cc(Cl)cc1Cl | 0.0146 (active) | 0.0275 (active) | 0.0376 | 0.0266 (active) | 0.03 (active) | – |
| S=c1[nH]nc(Nc2ccccc2)s1 | 0.00869 | 0.00545 | 0.026 (active) | 0.00742 | 0.0108 (active) | 0.00974 |
| Oc1ccccc1/C=N/n1c(-c2cccs2)n[nH]c1=S | 0.02 (active) | 0.0602 (active) | 0.0326 | 0.0173 (active) | 0.0288 (active) | 0.0224 (active) |
| COc1ccc(-n2c(=S)[nH]c3sc4c(c3c2=O)CCc2ccccc2-4)cc1 | 0.0163 (active) | 0.0262 (active) | 0.0334 | 0.0162 (active) | 0.0311 (active) | – |
| CCCOC(=O)CC1C(=O)NCCN1Cc1ccc(F)cc1 (configuration not stated) | 0.00813 | 0.00582 | 0.0278 | 0.0066 | 0.019 | 0.00872 |
| CC(C)C1Nc2c(C(=O)O)cccc2C(Nc2ccccc2C(=O)O)C1(C)C (configuration not stated) | 0.00578 | 0.00489 | 0.0236 (active) | 0.00619 (active) | 0.0131 (active) | – |
| Cc1nc(SCc2ccc(F)cc2)c([N+](=O)[O-])[nH]1 | 0.00918 | 0.00631 | 0.0237 (active) | 0.00609 | 0.0255 (active) | 0.00995 |
| Cc1ccccc1-c1n[nH]c(=S)n1/N=C/c1ccc(-c2ccccc2Br)o1 | 0.0093 | 0.016 (active) | 0.0304 | 0.00991 (active) | – | – |
| Cc1ccc(/C=N/NC(=S)Nc2cccc(S(=O)(=O)N(C)C)c2)o1 | 0.00805 | 0.0101 (active) | 0.028 | 0.0106 (active) | – | – |
| Cc1ccc(OCc2n[nH]c(=S)n2-c2ccc(C)cc2)cc1 | 0.0109 | 0.094 (active) | 0.0355 | 0.0134 (active) | – | – |
| S=c1nccc(-c2cc(Cl)sc2Cl)[nH]1 | 0.00959 | 0.0101 (active) | 0.0372 | 0.0107 (active) | – | – |
| COC(=O)c1cccnc1NC(=S)NC(C)C | 0.0244 (active) | 0.0413 (active) | 0.0368 | 0.035 (active) | 0.0394 (active) | 0.0178 (active) |
| O=C(CN(c1cccc(Cl)c1)S(=O)(=O)c1ccccc1)NN=C1CCCC1 | 0.0069 | 0.00505 | 0.0271 | 0.00791 | 0.0178 | 0.00991 |
| Cc1ccc(N2C(=O)C(Cc3ccccc3)NC2=S)cc1 (configuration not stated) | 0.00991 | 0.0247 (active) | 0.032 | 0.0128 (active) | 0.0236 | – |
| COc1cccc(-c2nnc(NC(=O)c3ccc(S(=O)(=O)N(CC(C)C)CC(C)C)cc3)o2)c1 | 0.0109 | 0.0246 (active) | 0.0331 | 0.0752 (active) | 0.0359 (active) | 0.0148 (active) |
| C=CCn1c(=S)[nH]c2scc(-c3ccco3)c2c1=O | 0.0122 (active) | 0.0771 (active) | 0.0916 (active) | 0.0914 (active) | 0.0814 (active) | 0.0843 (active) |
| O=C(COC(=O)c1ccc(Oc2ccccc2)cc1)Nc1nnc(-c2ccccc2)o1 | 0.00704 | 0.0517 (active) | 0.0474 (active) | 0.0357 (active) | 0.0424 (active) | 0.0346 (active) |
| CS(=O)(=O)c1sc(C(=O)NC(=S)Nc2ccc(OC(F)(F)F)cc2)c2c1C=CCC2 | 0.00979 | 0.0362 (active) | 0.0324 | 0.0134 (active) | 0.0498 (active) | – |
| O=C(Nc1nnc(C2COc3ccccc3O2)o1)c1ccc(F)cc1 (configuration not stated) | 0.0197 (active) | 0.06 (active) | 0.032 | 0.0287 (active) | 0.0495 (active) | 0.0126 (active) |
| N=c1oc2ccccc2cc1C(=O)N/N=C/c1ccccc1 | 0.00592 (active) | 0.00648 | 0.0291 | 0.00736 | 0.0198 (active) | – |
